Data from ChEMBL document CHEMBL4680093 (J Med Chem, 2016).

Tests used:
[1] = In-vivo inhibition of 11beta-HSD1 activity in C57BL/6 mouse liver assessed as reduction in cortisone to-cortisol conversion at 3 mg/kg, po measured after 2 hrs by ELISA; assay type: functional; conditions: C57BL/6, Liver
Procedure, shortened: (§1)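 Male C57BL/6 mice dosed orally once at 3, 10 or 30 mg/kg in sterile water containing 0.5% methylcellulose and 1% Tween80, then sacrificed at 2 or 6 h. Liver and epididymal fat pads incubated ex vivo in culture medium containing cortisone. Cortisol formed was measured by ELISA and reported as % inhibition versus vehicle.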

[2] = molecular target: Phosphodiesterase 4 (Homo sapiens, UniProt P27815+Q08499+Q07343+Q08493); assay: Inhibition of PDE4 (unknown origin); assay type: protein assay
[3] = Reduction in HbA1c level in C57BL/6-Lep^ob (ob/ob) mouse at 20 mg/kg, po dosed once daily for 25 days relative to control; assay type: functional; set-up: scale not given: the % may be the effect or the level left; conditions: time 25 day
Procedure, shortened: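 Eight-week-old male ob/ob mice were dosed orally once daily for 25 days with vehicle (sterile water, 0.5% methylcellulose, 1% Tween80), test compound 20 mg/kg, metformin 300 mg/kg, or the combination. Baseline postprandial glucose and HbA1c were checked from tail-vein blood. Changes in HbA1c and non-fasting blood glucose were expressed relative to the vehicle group.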

[4] = molecular target: Voltage-gated inwardly rectifying potassium channel KCNH2 (Homo sapiens, UniProt Q12809); assay: Inhibition of human ERG expressed in CHO cells by whole-cell patch clamp assay; assay type: cell-based
Voltage-gated inwardly rectifying potassium channel KCNH2, sequence (Q12809 whole entry): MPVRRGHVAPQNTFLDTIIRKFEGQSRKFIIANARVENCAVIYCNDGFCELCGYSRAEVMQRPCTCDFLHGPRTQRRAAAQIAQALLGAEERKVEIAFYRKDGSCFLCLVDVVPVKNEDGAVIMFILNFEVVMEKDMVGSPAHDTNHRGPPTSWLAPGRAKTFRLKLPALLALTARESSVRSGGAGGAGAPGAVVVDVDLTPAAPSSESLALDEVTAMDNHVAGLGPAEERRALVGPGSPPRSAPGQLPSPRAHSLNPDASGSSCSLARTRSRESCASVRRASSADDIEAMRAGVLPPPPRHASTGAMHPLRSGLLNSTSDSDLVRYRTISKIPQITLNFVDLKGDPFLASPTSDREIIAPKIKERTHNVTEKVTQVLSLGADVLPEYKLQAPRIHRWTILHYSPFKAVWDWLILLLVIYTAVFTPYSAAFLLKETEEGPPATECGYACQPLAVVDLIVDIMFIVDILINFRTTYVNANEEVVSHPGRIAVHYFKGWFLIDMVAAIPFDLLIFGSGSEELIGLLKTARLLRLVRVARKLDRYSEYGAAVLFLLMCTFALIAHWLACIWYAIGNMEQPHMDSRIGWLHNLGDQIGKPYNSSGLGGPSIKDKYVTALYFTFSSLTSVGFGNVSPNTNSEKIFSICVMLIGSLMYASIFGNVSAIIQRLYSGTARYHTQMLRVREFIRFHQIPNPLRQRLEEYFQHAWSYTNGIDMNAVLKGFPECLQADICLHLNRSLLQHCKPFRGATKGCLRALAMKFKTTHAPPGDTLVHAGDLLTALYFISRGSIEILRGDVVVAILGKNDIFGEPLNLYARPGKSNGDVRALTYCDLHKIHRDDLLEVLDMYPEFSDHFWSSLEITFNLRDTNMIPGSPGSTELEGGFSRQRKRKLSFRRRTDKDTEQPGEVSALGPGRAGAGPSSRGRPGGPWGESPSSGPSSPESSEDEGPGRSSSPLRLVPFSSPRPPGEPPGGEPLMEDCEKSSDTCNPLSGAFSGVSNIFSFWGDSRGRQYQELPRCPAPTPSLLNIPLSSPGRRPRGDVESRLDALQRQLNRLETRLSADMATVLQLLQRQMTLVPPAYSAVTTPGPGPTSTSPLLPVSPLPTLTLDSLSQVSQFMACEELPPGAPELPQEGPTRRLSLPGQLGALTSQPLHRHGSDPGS
Procedure, shortened: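 hERG channels stably expressed in CHO cells were recorded by whole-cell patch clamp, and an IC50 was estimated.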

[5] = Ratio of unbound Cmax in mouse plasma at 10 mg/kg, po measured after 2 hrs post dose to IC50 for human ERG expressed in CHO cells; assay type: ADME, organism-based; conditions: in vivo
[6] = Ratio of drug level in adipose tissue to plasma of mouse at 10 mg/kg, po measured after 2 hrs post dose; assay type: ADME, organism-based
Procedure, shortened: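 C57BL/6 mice received a single oral dose of 10 mg/kg in 0.5% methylcellulose/1% Tween80. Animals were sacrificed 2 h post-dose. Compound was measured in brain, liver, adipose and plasma (nmol/g), and tissue/plasma ratios were calculated.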

[7] = Cmax in dog at 4 mg/kg, po; assay type: ADME, organism-based, Canis lupus familiaris; set-up: route oral, dose 4 mg/kg; conditions: in vivo
[8] = molecular target: 11-beta-hydroxysteroid dehydrogenase 1 (Homo sapiens, UniProt P28845); assay: Inhibition of human 11beta-HSD1 expressed in microsomes; set-up: species or system Microsome
11-beta-hydroxysteroid dehydrogenase 1, sequence (P28845 whole entry): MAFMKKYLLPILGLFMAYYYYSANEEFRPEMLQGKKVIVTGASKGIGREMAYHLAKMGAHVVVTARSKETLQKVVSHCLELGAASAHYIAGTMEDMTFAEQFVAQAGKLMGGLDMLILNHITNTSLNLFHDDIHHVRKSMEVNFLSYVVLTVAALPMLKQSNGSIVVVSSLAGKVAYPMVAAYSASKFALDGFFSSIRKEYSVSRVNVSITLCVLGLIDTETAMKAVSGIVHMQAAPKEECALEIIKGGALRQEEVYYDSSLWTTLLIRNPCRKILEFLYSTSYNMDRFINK
Procedure, shortened: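 HEK293 cell lysates (microsomal fractions) overexpressing human or mouse 11β-HSD1 were incubated with cortisone, a range of inhibitor concentrations and an NADPH regenerating system in sodium phosphate buffer at 37°C for 1 h. Cortisol in the supernatant was quantified by ELISA. Percent inhibition was fitted to a sigmoidal dose-response curve to give IC50.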

[9] = Toxicity in dog assessed as induction of abnormal changes in cardiovascular system up to 400 mg/kg, po; assay type: organism-based, Canis lupus familiaris; conditions: in vivo
Procedure, shortened: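 Dogs fitted with telemetry were given oral doses of up to 400 mg/kg. Cardiovascular and respiratory systems were monitored for abnormal changes.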

[10] = molecular target: T1, Mineralocorticoid receptor (Homo sapiens, UniProt P08235); assay: Antagonist activity at mineralocorticoid receptor (unknown origin)
T1 sequence (P08235 whole entry): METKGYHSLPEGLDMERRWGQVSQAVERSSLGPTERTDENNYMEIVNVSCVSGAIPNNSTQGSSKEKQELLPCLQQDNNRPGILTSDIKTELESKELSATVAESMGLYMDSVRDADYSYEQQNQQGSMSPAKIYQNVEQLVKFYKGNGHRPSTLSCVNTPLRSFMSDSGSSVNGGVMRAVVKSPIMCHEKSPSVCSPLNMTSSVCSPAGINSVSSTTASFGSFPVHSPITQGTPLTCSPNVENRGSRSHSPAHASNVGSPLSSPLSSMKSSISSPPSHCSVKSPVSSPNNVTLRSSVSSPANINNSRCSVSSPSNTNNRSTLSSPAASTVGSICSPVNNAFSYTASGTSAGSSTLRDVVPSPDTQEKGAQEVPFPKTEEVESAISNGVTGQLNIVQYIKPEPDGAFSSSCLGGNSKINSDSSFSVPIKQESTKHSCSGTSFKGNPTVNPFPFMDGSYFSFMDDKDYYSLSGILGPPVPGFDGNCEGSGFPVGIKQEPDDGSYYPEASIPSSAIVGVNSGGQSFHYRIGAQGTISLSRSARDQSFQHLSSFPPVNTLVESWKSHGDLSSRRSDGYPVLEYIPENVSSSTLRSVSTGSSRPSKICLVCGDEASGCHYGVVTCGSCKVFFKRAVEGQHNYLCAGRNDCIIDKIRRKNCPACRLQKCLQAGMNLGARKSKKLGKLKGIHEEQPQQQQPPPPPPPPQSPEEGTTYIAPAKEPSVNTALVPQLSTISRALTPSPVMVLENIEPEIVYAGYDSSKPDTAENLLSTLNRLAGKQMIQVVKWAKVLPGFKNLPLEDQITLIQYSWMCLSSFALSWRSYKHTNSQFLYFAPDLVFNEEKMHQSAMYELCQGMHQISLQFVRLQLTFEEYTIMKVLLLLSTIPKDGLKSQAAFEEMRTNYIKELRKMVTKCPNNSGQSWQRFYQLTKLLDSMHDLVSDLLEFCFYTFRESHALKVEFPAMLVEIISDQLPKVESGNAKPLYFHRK

[11] = Protein binding in mouse plasma; assay type: ADME, cell-free; conditions: read-out: PPB
[12] = In-vivo inhibition of 11beta-HSD1 activity in C57BL/6 mouse liver assessed as reduction in cortisone to-cortisol conversion at 3 mg/kg, po measured after 6 hrs by ELISA; assay type: functional; conditions: C57BL/6, Liver; procedure, shortened: as §1
[13] = test system: Erythrocyte; assay: Genotoxicity in mouse erythrocytes by micronucleus test; assay type: toxicity, cell-based

C[C@@H]1CN(c2ccc(S(C)(=O)=O)cc2F)CCN1c1nccc(C(=O)NC2C3CC4CC2CC(O)(C4)C3)n1 (stereo partly drawn)
inhibition in vivo at 3 mg/kg [1]: 74%
IC50 [2]: 5.2 µM
Activity [3]: 1.2%
IC50 [4]: 8 µM
Ratio [5]: > 30
Kp at 2 h [6]: 0.62
Cmax [7]: 1120 ng/mL
IC50 [8]: 0.0029 µM
Activity [9]: Non-Toxic
EC50 [10]: > 5 µM
fraction unbound [11]: 0.01
inhibition in vivo at 3 mg/kg [12]: 71%
Activity [13]: Non-Toxic
